Assay results reported in ChEMBL document CHEMBL4359913, “Identification and characterization of benzo[d]oxazol-2(3H)-one derivatives as the first potent and selective small-molecule inhibitors of chromodomain protein CDYL” (Eur J Med Chem, 2019).
Activity calls are given as the source filed them.

What was measured:
[1] = biological target: T1, Chromodomain Y-like protein (Homo sapiens) (UniProt Q9Y232); experiment: Inhibition of CDYL in human SH-SY5Y cells assessed as increase in VGF mRNA expression incubated for 24 hrs by RT-qPCR analysis; format: cell-based
T1 sequence (whole entry): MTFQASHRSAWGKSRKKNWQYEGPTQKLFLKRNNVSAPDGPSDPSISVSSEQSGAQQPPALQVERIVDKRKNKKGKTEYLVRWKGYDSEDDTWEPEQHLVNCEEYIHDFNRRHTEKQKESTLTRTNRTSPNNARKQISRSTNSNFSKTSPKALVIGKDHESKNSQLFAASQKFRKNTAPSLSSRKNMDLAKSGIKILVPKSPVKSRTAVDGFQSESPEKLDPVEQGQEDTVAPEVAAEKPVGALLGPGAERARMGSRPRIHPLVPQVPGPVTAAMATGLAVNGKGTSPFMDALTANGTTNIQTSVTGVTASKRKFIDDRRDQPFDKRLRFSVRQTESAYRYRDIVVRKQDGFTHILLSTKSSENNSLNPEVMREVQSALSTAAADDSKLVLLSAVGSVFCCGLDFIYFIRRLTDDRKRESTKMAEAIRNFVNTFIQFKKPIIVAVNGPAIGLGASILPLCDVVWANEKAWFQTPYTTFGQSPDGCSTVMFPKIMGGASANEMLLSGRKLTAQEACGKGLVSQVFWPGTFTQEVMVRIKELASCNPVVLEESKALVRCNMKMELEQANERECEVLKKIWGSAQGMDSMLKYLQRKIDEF
In short: (§1)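 SH-SY5Y or HEK-293T cells grown in DMEM with 10% FBS and treated with compound for 24 h. mRNA quantified by SYBR green RT-qPCR after DNase treatment, 2^-ΔΔCt method with GAPDH as reference, relative to DMSO. Mean ± S.E.M. of triplicate experiments, Student's t-test.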

[2] = biological target: T1, Chromodomain Y-like protein (Homo sapiens); experiment: Inhibition of CDYL in human SH-SY5Y cells assessed as increase in BDNF mRNA expression incubated for 24 hrs by RT-qPCR analysis; format: cell-based; in short: as §1
[3] = biological target: T1, Chromodomain Y-like protein (Homo sapiens); experiment: Inhibition of CDYL in human HEK293T cells assessed as increase in VGF mRNA expression at 50 to 200 uM incubated for 24 hrs by RT-qPCR analysis; format: cell-based; in short: as §1
[4] = biological target: T2, Chromodomain Y-like protein (Mus musculus) (UniProt Q9WTK2); experiment: Inhibition of CDYL in C57BL/6 mouse cortical neurons as increase in VGF mRNA expression at 150 uM incubated for 24 hrs by RT-qPCR analysis
T2 sequence (whole entry): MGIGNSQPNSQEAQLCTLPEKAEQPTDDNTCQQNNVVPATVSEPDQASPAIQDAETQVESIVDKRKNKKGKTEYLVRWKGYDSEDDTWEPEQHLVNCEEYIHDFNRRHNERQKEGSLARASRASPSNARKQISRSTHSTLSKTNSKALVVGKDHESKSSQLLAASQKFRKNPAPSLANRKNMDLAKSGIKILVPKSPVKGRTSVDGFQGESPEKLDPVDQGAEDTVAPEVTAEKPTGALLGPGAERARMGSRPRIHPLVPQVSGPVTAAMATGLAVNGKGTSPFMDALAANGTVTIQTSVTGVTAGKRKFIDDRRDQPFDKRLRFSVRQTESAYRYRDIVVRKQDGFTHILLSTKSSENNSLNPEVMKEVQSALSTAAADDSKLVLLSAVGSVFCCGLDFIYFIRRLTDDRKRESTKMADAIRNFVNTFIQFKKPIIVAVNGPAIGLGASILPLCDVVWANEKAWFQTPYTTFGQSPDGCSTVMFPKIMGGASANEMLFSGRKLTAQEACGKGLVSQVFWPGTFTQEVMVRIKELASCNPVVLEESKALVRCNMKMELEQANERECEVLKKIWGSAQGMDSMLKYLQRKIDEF
In short: (§2)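 Mouse cortical or hippocampal neurons, dissociated with trypsin and kept in Neurobasal/B27, treated with 150 µM compound for 24 h. mRNA measured by SYBR green RT-qPCR with the 2^-ΔΔCt method, GAPDH as reference, relative to DMSO. Mean ± S.E.M. of triplicate experiments, Student's t-test.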

[5] = biological target: T1, Chromodomain Y-like protein (Homo sapiens); experiment: Inhibition of CDYL in human SH-SY5Y cells assessed as decrease in enrichment of CDYL at BDNF promoter site at 150 uM incubated for 24 hrs by ChIP-qPCR analysis; format: cell-based
In short: (§3)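 About 1×10^7 SH-SY5Y cells given 150 µM compound or DMSO for 24 h, fixed in 1% formaldehyde for 10 min. Chromatin immunoprecipitated overnight-style (12 h, 4 °C) with CDYL or H3K27me3 antibody, captured on Protein A/G beads, washed, decrosslinked at 65 °C. Promoter DNA quantified by qPCR, mean ± S.E.M. of triplicate experiments, Student's t-test.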

[6] = biological target: T1, Chromodomain Y-like protein (Homo sapiens); experiment: Inhibition of CDYL in human SH-SY5Y cells assessed as decrease in enrichment of H3K27me3 at MYT1 promoter site at 150 uM incubated for 24 hrs by ChIP-qPCR analysis; format: cell-based; in short: as §3
[7] = biological target: T2, Chromodomain Y-like protein (Mus musculus); experiment: Inhibition of CDYL in C57BL/6 mouse cortical neurons assessed as induction of dendritic branching at 150 uM incubated for 24 hrs by DAPI staining confocal microscopic method
In short: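 Mouse hippocampal or cortical neurons on poly-D-lysine given 150 µM compound or DMSO at DIV 5 for 24 h, then fixed in 4% PFA. Stained for MAP2 with DAPI nuclei and imaged by confocal microscopy. Dendrite crossings counted by Sholl analysis at 10 µm intervals. Mean ± S.E.M. of triplicates, Student's t-test.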

[8] = biological target: T1, Chromodomain Y-like protein (Homo sapiens); experiment: Inhibition of CDYL in human SH-SY5Y cells assessed as decrease in enrichment of CDYL at MYT1 promoter site at 150 uM incubated for 24 hrs by ChIP-qPCR analysis; format: cell-based; in short: as §3
[9] = biological target: T1, Chromodomain Y-like protein (Homo sapiens); experiment: Inhibition of CDYL in human SH-SY5Y cells assessed as increase in MYT1 mRNA expression incubated for 24 hrs by RT-qPCR analysis; format: cell-based; in short: as §1
[10] = biological target: T2, Chromodomain Y-like protein (Mus musculus); experiment: Inhibition of CDYL in C57BL/6 mouse hippocampal neurons as increase in VGF mRNA expression at 150 uM incubated for 24 hrs by RT-qPCR analysis; in short: as §2

O=C(Cn1c(=O)oc2ccccc21)N1CCC(N2CCCC2)CC1
active: Activity [1] Dose-dependent effect | Activity [2] Dose-dependent effect | Activity [3] | Activity [4] | inhibition [5] | inhibition [6] | Activity [7] | inhibition [8] | Activity [9] Dose-dependent effect | Activity [10]
